ChEMBL document CHEMBL2346606, “Inhibitors of the TAM subfamily of tyrosine kinases: synthesis and biological evaluation” (Eur J Med Chem, 2013)

Legend:
[1] = target: T1, Tyrosine-protein kinase Mer (Homo sapiens) (UniProt Q12866); experiment: Inhibition of MER (unknown origin) at 200 nM relative to control
T1 sequence (whole entry): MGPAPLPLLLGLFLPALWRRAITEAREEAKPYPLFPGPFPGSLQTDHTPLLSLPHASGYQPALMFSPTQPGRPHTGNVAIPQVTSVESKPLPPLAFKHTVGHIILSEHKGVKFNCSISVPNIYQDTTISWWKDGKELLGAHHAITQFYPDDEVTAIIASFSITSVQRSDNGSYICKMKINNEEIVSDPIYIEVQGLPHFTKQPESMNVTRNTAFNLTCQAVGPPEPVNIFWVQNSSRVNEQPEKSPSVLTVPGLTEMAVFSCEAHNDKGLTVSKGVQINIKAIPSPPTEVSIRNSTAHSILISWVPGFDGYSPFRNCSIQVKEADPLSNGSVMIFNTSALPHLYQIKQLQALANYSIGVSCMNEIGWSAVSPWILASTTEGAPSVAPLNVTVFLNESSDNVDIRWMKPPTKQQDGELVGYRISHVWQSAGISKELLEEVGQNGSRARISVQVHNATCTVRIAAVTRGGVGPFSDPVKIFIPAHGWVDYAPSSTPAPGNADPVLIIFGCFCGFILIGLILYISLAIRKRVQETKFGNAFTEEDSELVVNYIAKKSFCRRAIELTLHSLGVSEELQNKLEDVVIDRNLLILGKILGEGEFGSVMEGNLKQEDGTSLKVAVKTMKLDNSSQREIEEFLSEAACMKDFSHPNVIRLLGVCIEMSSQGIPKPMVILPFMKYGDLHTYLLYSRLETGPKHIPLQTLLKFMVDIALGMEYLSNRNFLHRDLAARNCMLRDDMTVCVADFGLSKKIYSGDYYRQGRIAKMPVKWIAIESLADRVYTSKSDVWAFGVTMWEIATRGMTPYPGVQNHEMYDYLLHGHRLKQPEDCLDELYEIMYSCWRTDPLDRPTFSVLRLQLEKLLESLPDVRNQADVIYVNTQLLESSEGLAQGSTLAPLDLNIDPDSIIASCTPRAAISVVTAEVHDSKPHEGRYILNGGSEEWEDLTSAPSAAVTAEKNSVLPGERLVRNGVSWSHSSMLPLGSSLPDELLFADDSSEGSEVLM

[2] = target: T2, Tyrosine-protein kinase receptor TYRO3 (Homo sapiens) (UniProt Q06418); experiment: Inhibition of TYRO3 (unknown origin) at 200 nM relative to control
T2 sequence (whole entry): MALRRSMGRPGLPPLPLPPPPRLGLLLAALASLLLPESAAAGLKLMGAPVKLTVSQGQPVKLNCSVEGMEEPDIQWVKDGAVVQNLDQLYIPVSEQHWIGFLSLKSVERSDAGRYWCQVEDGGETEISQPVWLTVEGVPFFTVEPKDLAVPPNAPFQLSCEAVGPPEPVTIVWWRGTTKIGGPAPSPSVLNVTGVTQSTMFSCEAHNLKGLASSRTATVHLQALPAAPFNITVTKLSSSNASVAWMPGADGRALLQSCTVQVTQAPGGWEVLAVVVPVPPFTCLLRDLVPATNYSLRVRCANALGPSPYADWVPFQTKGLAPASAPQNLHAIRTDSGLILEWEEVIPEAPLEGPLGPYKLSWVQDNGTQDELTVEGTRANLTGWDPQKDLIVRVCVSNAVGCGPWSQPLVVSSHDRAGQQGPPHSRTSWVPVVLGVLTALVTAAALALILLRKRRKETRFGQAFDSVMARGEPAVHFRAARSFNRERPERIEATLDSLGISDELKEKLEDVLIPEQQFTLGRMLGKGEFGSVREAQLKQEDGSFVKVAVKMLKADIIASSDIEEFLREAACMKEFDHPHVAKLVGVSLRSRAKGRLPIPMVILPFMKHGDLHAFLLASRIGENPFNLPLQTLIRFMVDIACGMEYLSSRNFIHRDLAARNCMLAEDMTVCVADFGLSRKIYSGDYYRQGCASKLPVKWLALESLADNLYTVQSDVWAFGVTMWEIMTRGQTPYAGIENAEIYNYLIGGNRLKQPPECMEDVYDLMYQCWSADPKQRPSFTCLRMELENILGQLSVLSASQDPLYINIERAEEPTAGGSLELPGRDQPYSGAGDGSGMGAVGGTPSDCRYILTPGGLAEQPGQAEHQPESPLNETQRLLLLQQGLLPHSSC

MCF7 = experiment: Growth inhibition of human MCF7 cells at 10 uM after 72 hrs by […] assay relative to control; format: functional; conditions: MCF7, 72 h, read-out: GI
In short: (§1)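 HT29, MCF7 and PC-3 cells were grown in RPMI, plated, and treated 24 h later with compound in DMSO at 10^-5 M (DMSO controls, 1% final). After 72 h exposure, MTS reagent was added for 3 h at 37 °C and absorbance read at 490 nm. Proliferation inhibition = [1 − OD treated/OD control] × 100, triplicate experiments.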

[3] = target: Hepatocyte growth factor receptor (Homo sapiens, UniProt P08581); experiment: Binding affinity to MET (unknown origin) after 1 hr
KB = experiment: Growth inhibition of human KB cells at 10 uM after 72 hrs by […] relative to control; format: functional; conditions: read-out: GI
In short: (§2)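 KB and Vero cells were grown in D-MEM with 10% FCS and antibiotics under 5% CO2, plated, then dosed 24 h later at 10^-5 M from DMSO (controls 1% DMSO). After 72 h, MTS was added for 3 h at 37 °C and A490 read. Inhibition = (1 − OD treated/OD control) × 100, in triplicate.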

[4] = Growth inhibition of African green monkey Vero cells at 10 uM after 72 hrs by […] assay relative to control; format: cell-based; conditions: chlorocebus sabaeus, read-out: GI; in short: as §2
PC-3 = experiment: Growth inhibition of human PC3 cells at 10 uM after 72 hrs by […] assay relative to control; format: functional; conditions: PC-3, 72 h, read-out: GI; in short: as §1
[5] = target: T3, Tyrosine-protein kinase receptor TYRO3 (Homo sapiens, UniProt Q06418); experiment: Binding affinity to TYRO3 (unknown origin) after 1 hr
T3 sequence (Q06418 whole entry): T2 sequence (whole entry)

HT-29 = experiment: Growth inhibition of human HT-29 cells at 10 uM after 72 hrs by […] assay relative to control; format: functional; conditions: HT-29, 72 h, read-out: GI; in short: as §1
[6] = target: T4, Tyrosine-protein kinase receptor UFO (Homo sapiens, UniProt P30530); experiment: Binding affinity to AXL (unknown origin) after 1 hr
T4 sequence (P30530 whole entry): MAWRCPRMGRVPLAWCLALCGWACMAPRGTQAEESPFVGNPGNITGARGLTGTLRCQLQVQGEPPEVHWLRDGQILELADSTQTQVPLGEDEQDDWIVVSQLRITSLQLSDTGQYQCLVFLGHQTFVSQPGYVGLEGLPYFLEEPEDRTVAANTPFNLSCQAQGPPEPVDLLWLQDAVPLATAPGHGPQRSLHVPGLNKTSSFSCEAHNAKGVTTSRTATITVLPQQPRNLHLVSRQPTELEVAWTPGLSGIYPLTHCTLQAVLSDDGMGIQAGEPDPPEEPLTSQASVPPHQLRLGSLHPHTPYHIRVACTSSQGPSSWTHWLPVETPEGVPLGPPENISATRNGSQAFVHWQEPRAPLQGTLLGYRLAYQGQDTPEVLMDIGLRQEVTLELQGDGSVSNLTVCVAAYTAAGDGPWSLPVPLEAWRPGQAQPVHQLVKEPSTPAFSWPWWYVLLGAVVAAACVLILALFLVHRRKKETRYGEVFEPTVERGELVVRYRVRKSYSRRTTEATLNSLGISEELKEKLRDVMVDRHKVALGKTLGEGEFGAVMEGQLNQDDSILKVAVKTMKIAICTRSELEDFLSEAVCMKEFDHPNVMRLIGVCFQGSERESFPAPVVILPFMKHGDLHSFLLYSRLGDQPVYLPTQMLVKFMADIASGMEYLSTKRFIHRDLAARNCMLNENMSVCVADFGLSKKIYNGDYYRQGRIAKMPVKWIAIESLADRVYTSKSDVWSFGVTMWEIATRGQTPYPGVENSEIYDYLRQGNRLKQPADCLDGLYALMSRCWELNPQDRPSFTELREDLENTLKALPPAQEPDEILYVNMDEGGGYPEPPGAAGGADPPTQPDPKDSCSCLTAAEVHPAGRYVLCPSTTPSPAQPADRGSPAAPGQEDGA

[7] = target: T5, Tyrosine-protein kinase ABL1 (Homo sapiens, UniProt P00519); experiment: Binding affinity to non phosphorylated ABL1 (unknown origin) after 1 hr
[8] = target: T6, Tyrosine-protein kinase Mer (Homo sapiens, UniProt Q12866); experiment: Binding affinity to MER (unknown origin) after 1 hr
T6 sequence (Q12866 whole entry): T1 sequence (whole entry)

[9] = target: T5, Tyrosine-protein kinase ABL1; experiment: Binding affinity to phosphorylated ABL1 (unknown origin) after 1 hr

Sequence of Hepatocyte growth factor receptor (P08581 whole entry): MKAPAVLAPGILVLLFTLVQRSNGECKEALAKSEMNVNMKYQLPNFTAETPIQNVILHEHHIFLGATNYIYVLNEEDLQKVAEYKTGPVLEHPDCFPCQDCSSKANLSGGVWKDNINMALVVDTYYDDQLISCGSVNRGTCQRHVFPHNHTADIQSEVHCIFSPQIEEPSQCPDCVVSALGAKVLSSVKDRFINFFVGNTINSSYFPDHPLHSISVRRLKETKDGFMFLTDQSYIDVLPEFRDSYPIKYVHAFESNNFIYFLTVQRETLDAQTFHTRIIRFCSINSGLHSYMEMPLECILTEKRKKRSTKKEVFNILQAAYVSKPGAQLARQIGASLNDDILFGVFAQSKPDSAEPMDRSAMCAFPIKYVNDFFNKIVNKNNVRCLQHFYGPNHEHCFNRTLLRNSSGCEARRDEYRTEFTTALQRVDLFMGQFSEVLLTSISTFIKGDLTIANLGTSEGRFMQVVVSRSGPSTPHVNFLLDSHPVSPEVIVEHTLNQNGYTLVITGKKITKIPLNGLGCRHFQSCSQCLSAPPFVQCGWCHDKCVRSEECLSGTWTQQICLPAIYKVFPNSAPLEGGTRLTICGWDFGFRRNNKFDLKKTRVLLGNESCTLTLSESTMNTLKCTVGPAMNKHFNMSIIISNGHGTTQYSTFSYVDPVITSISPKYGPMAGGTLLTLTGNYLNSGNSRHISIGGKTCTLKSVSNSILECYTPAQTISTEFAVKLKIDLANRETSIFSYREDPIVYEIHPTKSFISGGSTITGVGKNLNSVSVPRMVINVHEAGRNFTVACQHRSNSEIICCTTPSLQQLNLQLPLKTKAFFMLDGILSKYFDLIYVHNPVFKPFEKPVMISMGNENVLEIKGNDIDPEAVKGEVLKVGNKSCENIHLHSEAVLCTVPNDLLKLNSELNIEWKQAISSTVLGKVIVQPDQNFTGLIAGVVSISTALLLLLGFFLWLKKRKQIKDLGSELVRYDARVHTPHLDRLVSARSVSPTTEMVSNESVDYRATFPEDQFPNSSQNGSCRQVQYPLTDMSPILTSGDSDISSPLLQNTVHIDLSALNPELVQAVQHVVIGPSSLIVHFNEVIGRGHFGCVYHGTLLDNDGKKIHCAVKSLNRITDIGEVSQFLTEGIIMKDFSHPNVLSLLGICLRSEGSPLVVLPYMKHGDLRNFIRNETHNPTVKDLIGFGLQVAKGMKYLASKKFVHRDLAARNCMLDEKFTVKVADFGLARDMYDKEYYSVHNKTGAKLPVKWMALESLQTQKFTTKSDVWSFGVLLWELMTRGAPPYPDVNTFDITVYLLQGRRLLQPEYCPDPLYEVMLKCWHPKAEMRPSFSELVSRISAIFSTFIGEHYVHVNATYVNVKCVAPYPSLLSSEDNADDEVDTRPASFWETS
T5 sequence (P00519 whole entry): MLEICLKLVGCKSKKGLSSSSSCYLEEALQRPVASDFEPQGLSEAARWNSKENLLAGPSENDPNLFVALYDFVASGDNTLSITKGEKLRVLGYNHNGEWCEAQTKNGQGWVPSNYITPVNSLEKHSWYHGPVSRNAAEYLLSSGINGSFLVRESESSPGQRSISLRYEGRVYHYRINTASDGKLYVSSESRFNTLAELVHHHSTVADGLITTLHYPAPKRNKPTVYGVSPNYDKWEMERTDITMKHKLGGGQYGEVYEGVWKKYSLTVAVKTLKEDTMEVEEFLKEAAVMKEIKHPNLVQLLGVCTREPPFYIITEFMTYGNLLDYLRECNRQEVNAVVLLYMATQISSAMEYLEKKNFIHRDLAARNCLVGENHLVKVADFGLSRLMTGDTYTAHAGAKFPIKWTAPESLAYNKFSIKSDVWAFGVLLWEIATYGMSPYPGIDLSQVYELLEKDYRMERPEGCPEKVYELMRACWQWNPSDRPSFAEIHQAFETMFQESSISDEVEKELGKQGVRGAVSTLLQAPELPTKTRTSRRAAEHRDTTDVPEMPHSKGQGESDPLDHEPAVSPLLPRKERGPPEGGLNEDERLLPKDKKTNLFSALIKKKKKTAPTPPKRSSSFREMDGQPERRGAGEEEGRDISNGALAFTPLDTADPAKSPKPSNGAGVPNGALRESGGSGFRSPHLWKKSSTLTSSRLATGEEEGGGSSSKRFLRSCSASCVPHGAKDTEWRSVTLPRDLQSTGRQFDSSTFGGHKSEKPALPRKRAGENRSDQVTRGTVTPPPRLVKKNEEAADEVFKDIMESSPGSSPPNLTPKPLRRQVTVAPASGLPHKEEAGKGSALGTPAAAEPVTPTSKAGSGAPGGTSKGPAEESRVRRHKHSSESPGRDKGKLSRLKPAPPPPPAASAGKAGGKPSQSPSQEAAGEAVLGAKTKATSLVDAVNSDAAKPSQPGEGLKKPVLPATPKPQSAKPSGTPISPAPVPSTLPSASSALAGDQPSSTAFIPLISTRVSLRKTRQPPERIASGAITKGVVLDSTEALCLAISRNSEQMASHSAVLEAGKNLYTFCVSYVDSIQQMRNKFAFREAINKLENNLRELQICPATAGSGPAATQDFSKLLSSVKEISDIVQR

Row | SMILES | inhibition [1] | inhibition [2] | inhibition of growth at 10 µM (MCF7) | Kd [3] | inhibition of growth at 10 µM (KB) | inhibition at 72 h, 10 µM [4] | inhibition of growth at 10 µM (PC-3) | Kd [5] | inhibition of growth at 10 µM (HT-29) | Kd [6] | Kd [7] | Kd [8] | Kd [9]
1 | CC(C)[S+]([O-])c1ccccc1Nc1nc(Nc2ccc(CN3CCN(C)CC3)cc2)ncc1Cl (centres undefined) | > 90% | > 50% |  |  |  |  |  |  |  |  |  |  | 
2 | O=C(Nc1ccc(Oc2ncnc3nc[nH]c23)c(F)c1)c1cccn(-c2ccc(C(F)(F)F)cc2)c1=O |  |  | < 10% | 150 nM | < 10% | < 10% | < 10% | 2900 nM | < 10% |  |  |  | 
3 | O=C(Nc1ccc(Oc2ncnc3nc[nH]c23)c(F)c1)c1cccn(-c2ccc(F)cc2)c1=O |  |  | < 10% | 65 nM | < 10% | < 10% | < 10% | 200 nM | < 10% | 39 nM | 6600 nM | 42 nM | 40000 nM
4 | COc1cc2c(Nc3ccc(Br)cc3F)ncnc2cc1OCC1CCN(C)CC1 [VANDETANIB] |  |  | < 10% |  | < 10% | < 10% | < 10% |  | < 10% |  |  |  | 
5 | O=C(Nc1ccc(Oc2ncnc3[nH]cnc23)c(F)c1)c1ccccc1F |  |  | < 10% |  | < 10% | < 10% | < 10% |  | < 10% |  |  |  | 
6 | O=C(Nc1ccc(Oc2ncnc3[nH]cnc23)c(F)c1)c1cccn(-c2cccc(F)c2)c1=O |  |  | < 10% | 440 nM | < 10% | < 10% | < 10% | 900 nM | < 10% |  | 320 nM |  | 3300 nM
7 | COc1ccccc1C(=O)Nc1cccc(-c2nc3c(Nc4cccc(F)c4)ncnc3[nH]2)c1 |  |  | < 10% |  | < 10% | < 10% | < 10% |  | < 10% |  |  |  | 
8 | COc1ncccc1C(=O)Nc1ccc(Nc2ncnc3[nH]cnc23)c(F)c1 |  |  | < 10% |  | < 10% | < 10% | < 10% |  | < 10% |  |  |  | 
